# In ChEMBL document CHEMBL1144496, “Design, synthesis, and biological evaluation of novel iso-D-2',3'-dideoxy-3'-fluorothianucleoside derivatives” (Bioorg Med Chem, 2007):
# Active and inactive are the calls of the source. The calls are words filed in the database; no cut-off is given here.
# Assays:
# [1] = test system: Human T-cell leukemia virus type I; assay: Cytostatic activity against HTLV1 infected human MT4 lymphocyte; type: functional
# Outline: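 HTLV-1-infected human T-lymphocyte MT4 cells were exposed to compound at concentrations up to 100 μg/mL. Read-out was the 50% cytostatic concentration (CS50).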
# Vero = assay: Cytotoxicity against Vero cells; type: cell-based; conditions: chlorocebus sabaeus
# Outline: (§1)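 Cytotoxicity was assessed on uninfected cells: Vero (African green monkey kidney) and HeLa (human cervical carcinoma). Compounds were tested up to 100 μg/mL, and the value was reported as CC50, the 50% cytotoxic concentration.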
# Human alphaherpesvirus 2 = assay: Antiviral activity against HSV2 by CPE assay; type: functional, organism-based
# Outline: (§2)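 Compounds were tested at concentrations up to 100 μg/mL, and antiviral activity was expressed as EC50. For the […] line, the virus was strain […]. Cell hosts named in the work were MT4 (HTLV-1-infected human T-lymphocytes), HeLa and Vero (African green monkey kidney) cells.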
# Human alphaherpesvirus 1 = assay: Antiviral activity against HSV1 by CPE assay; type: functional, organism-based; outline: as §2
# HeLa = assay: Cytotoxicity against human HeLa cells; type: cell-based; outline: as §1
# [2] = test system: Vesicular stomatitis virus; assay: Antiviral activity against vesicular stomatitis virus by CPE assay; type: functional, organism-based; outline: as §2
# Influenza A virus [3] = type: functional, organism-based; conditions: H1N1
# Feline coronavirus = assay: Antiviral activity against Feline coronavirus WSU; type: functional, organism-based
# Outline: (§3)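 Feline virus strain WSU screened together with influenza A strains; test concentrations went up to 100 μg/mL, with antiviral activity and cytotoxicity both assessed.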
# [4] = test system: Human immunodeficiency virus 1; assay: Antiviral activity against HIV1 3B by CPE assay; type: functional, organism-based; conditions: Human immunodeficiency virus 1, 3B
# Influenza A virus [5] = assay: Antiviral activity against influenza virus type A H3N2; type: functional, organism-based
# Outline: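 Influenza A viruses were H1N1 strain Taiwan and H3N2 strain Johannesburg. Compounds were tested for antiviral activity and cytotoxicity at concentrations up to 100 μg/mL.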
# [6] = test system: Encephalomyocarditis virus; assay: Antiviral activity against encephalomyocarditis virus by CPE assay; type: functional, organism-based; conditions: Cardiovirus A; outline: as §2
# Coxsackievirus B3 = assay: Antiviral activity against coxsackie B virus type 3 by CPE assay; type: functional, organism-based; conditions: Enterovirus B
# [7] = test system: Feline infectious peritonitis virus; assay: Antiviral activity against FIP WSU; type: functional; outline: as §3
compound,measurement,setting,value
O=c1[nH]cnc2c1ncn2[C@H]1CC[C@@H](CO)O1 [DIDANOSINE],CS50,[1],>100 µg/mL
same,CC50,Vero,> 10 µg/mL
same,EC50,Human alphaherpesvirus 2,0.47 µg/mL
same,EC50,Human alphaherpesvirus 1,0.17 µg/mL
Nc1ccn([C@@H]2CS[C@H](CO)[C@H]2F)c(=O)n1,CC50,HeLa,14.54 µg/mL
same,EC50,[2],9.43 µg/mL
same,CS50,[1],>100 µg/mL
same,CC50,Vero,> 100 µg/mL
same,Activity,Influenza A virus [3],inactive
same,Activity,Feline coronavirus,inactive
same,EC50,[4],> 100 µg/mL
same,Activity,Influenza A virus [5],inactive
same,EC50,Human alphaherpesvirus 2,> 100 µg/mL
same,EC50,[6],> 14.5 µg/mL
same,EC50,Coxsackievirus B3,> 14.5 µg/mL
same,EC50,Human alphaherpesvirus 1,> 100 µg/mL
same,Activity,[7],inactive
NC(=O)c1ncn([C@@H]2O[C@H](CO)[C@@H](O)[C@H]2O)n1 [RIBAVIRIN],CC50,HeLa,> 300 µg/mL
same,EC50,[2],10.3 µg/mL
same,EC50,[6],23.4 µg/mL
same,EC50,Coxsackievirus B3,64.1 µg/mL
Cc1cn([C@@H]2CS[C@H](CO)[C@H]2F)c(=O)[nH]c1=O,CC50,HeLa,> 100 µg/mL
same,EC50,[2],> 100 µg/mL
same,CS50,[1],>100 µg/mL
same,CC50,Vero,> 100 µg/mL
same,Activity,Influenza A virus [3],inactive
same,Activity,Feline coronavirus,inactive
same,EC50,[4],> 100 µg/mL
same,Activity,Influenza A virus [5],inactive
same,EC50,Human alphaherpesvirus 2,> 100 µg/mL
same,EC50,[6],> 100 µg/mL
same,EC50,Coxsackievirus B3,> 100 µg/mL
same,EC50,Human alphaherpesvirus 1,> 100 µg/mL
same,Activity,[7],inactive
O=c1ccn([C@@H]2CS[C@H](CO)[C@H]2F)c(=O)[nH]1,CC50,HeLa,> 100 µg/mL
same,EC50,[2],> 100 µg/mL
same,CS50,[1],>100 µg/mL
same,CC50,Vero,> 100 µg/mL
same,Activity,Influenza A virus [3],inactive
same,Activity,Feline coronavirus,inactive
same,EC50,[4],> 100 µg/mL
same,Activity,Influenza A virus [5],inactive
same,EC50,Human alphaherpesvirus 2,> 100 µg/mL
same,EC50,[6],> 100 µg/mL
same,EC50,Coxsackievirus B3,> 100 µg/mL
same,EC50,Human alphaherpesvirus 1,> 100 µg/mL
same,Activity,[7],inactive
Nc1ncnc2c1ncn2[C@@H]1CS[C@H](CO)[C@H]1F,CC50,HeLa,> 100 µg/mL
same,EC50,[2],> 100 µg/mL
same,CS50,[1],>100 µg/mL
same,CC50,Vero,> 100 µg/mL
same,Activity,Influenza A virus [3],inactive
same,Activity,Feline coronavirus,inactive
same,EC50,[4],> 100 µg/mL
same,Activity,Influenza A virus [5],inactive
same,EC50,Human alphaherpesvirus 2,> 100 µg/mL
same,EC50,[6],> 100 µg/mL
same,EC50,Coxsackievirus B3,> 100 µg/mL
same,EC50,Human alphaherpesvirus 1,> 100 µg/mL
same,Activity,[7],inactive
